Laboratory results taken from ChEMBL document CHEMBL4028855, “New Mandelalides Expand a Macrolide Series of Mitochondrial Inhibitors” (J Med Chem, 2017).
Active and inactive are the calls of the source. No cut-off for these calls is given here.

What was measured:
[1] = tested on: NCI-H460; test: Cytotoxicity against human NCI-H460 cells assessed as reduction in cell viability measured after 48 hrs by MTT assay; format: functional, cell-based; conditions: NCI-H460, 48 h
Summary of the method: (§1)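 Cells grown at 37 °C, 5% CO2 and seeded 16−18 h before treatment. Exposed to increasing concentrations or vehicle (0.1% DMSO) for 48 h. Viability read by MTT, with vehicle-treated cells set as 100%. Mean ± SE, n = 3 wells, at least three independent comparisons. EC50 obtained by nonlinear regression fit to a logistic equation.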

[2] = tested on: HeLa; test: Cytotoxicity against human HeLa cells assessed as reduction in cell viability measured after 48 hrs by MTT assay
[3] = species: Bos taurus; test: Inhibition of bovine heart mitochondrial ATP synthase activity assessed as decrease in ATP-dependent NADH oxidation at 1 uM measured every 30 secs for 30 mins by colorimetric assay relative to control
[4] = (§2) Inhibition of bovine heart mitochondrial ATP synthase activity assessed as decrease in ATP-dependent NADH oxidation measured every 30 secs for 30 mins by colorimetric assay relative to control; set-up: species or system Bos taurus
[5] = species: Homo sapiens; test: Inhibition of mitochondrial ATP synthase activity in human NCI-H292 cells assessed as decrease in basal oxygen consumption rate at 1 uM at 32 mins followed by addition of FCCP at 87 mins and rotenon /Antimycin A at 135 mins by real-time metabolic flux analysis; format: cell-based
[6] = species: Homo sapiens; test: Inhibition of mitochondrial ATP synthase activity in human NCI-H292 cells assessed as decrease in oxygen consumption rate at 1 uM at 87 mins followed by addition of rotenon /Antimycin A at 135 mins measured by real-time metabolic flux analysis; format: cell-based
[7] = species: Homo sapiens; test: Inhibition of mitochondrial ATP synthase activity in human NCI-H292 cells assessed as decrease in oxygen consumption rate at 1 uM at 32 mins followed by addition of 1 uM FCCP at 87 mins and 0.5 uM rotenon /Antimycin A at 135 mins measured by real-time metabolic flux analysis; format: cell-based
[8] = species: Homo sapiens; test: Inhibition of mitochondrial ATP synthase activity in human NCI-H292 cells assessed as decrease in oxygen consumption rate at 1 uM at 135 mins after FCCP treatment at 87 mins by real-time metabolic flux analysis; format: cell-based
[9] = tested on: HeLa; test: Cytotoxicity against human HeLa cells assessed as reduction in cell viability up to 1000 nM measured after 48 hrs by MTT assay; format: functional, cell-based; summary of the method: as §1
[10] = species: Bos taurus; test: Inhibition of bovine heart mitochondrial ATP synthase activity assessed as decrease in ATP-dependent NADH oxidation at 12.5 uM measured every 30 secs for 30 mins by colorimetric assay relative to control
[11] = tested on: HeLa; test: Cytotoxicity against human HeLa cells at 6000 cells per well assessed as decrease in cell viability up to 1 uM after 48 hrs by MTT assay; format: functional, cell-based
[12] = tested on: HeLa; test: Cytotoxicity against human HeLa cells assessed as reduction in cell viability at […] after 72 hrs by MTT assay; format: functional, cell-based
[13] = tested on: HeLa; test: Cytotoxicity against human HeLa cells at 10000 cells per well assessed as decrease in cell viability up to 1 uM after 48 hrs by MTT assay; format: functional, cell-based
[14] = tested on: HeLa; test: Cytotoxicity against human HeLa cells at 2000 cells per well assessed as decrease in cell viability at 0.25 to 1 uM after 48 hrs by MTT assay relative to control; format: functional
[15] = tested on: HeLa; test: Cytotoxicity against human HeLa cells assessed as reduction in cell viability at 0.03 to 300 nM after 72 hrs in presence of 2-deoyxglucose by MTT assay; format: functional, cell-based
[16] = tested on: HeLa; test: Cytotoxicity against human HeLa cells at 2000 cells per well assessed as decrease in cell viability at 100 to 1000 nM after 48 hrs by MTT assay relative to control; format: functional
[17] = Safety index, ratio of compound EC50 to Oligomycin A EC50 for cytotoxicity against HEK293T cells; format: cell-based, HEK-293T; conditions: human, read-out: Ratio EC50
Summary of the method: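 HEK 293T cells were grown in DMEM with 10% FBS, 2 mM L-glutamine and 1% penicillin/streptomycin at 37 °C and 5% CO2. They were seeded at two starting densities 16−18 h before treatment with increasing concentrations of test compound or oligomycin A (final DMSO ≤0.1%). Viability was read by MTT relative to vehicle (100%), with EC50s fit by nonlinear logistic regression and compared as a ratio.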

[18] = tested on: HeLa; test: Cytotoxicity against human HeLa cells at 6000 cells per well assessed as cell viability at 100 to 1000 nM after 48 hrs by MTT assay relative to control; format: functional
[19] = tested on: NCI-H460; test: Cytotoxicity against human NCI-H460 cells assessed as reduction in cell viability measured after 72 hrs by MTT assay; conditions: NCI-H460, 72 h
[20] = species: Bos taurus; test: as §2
[21] = tested on: HEK-293T; test: Cytotoxicity against HEK293T cells assessed as decrease in cell viability measured after 48 hrs by MTT assay; format: cell-based; conditions: human; summary of the method: as §1
[22] = tested on: HeLa; test: Cytotoxicity against human HeLa cells at 10000 cells per well assessed as cell viability at 100 to 1000 nM after 48 hrs by MTT assay relative to control; format: functional
[23] = tested on: HeLa; test: Induction of apoptosis in human HeLa cells assessed as caspase-3/7 activation at 1 to 300 nM incubated for 24 hrs measured by luminescence-based Caspase-Glo assay

Compound: CCCC(=O)O[C@H]1[C@@H](OC)[C@H](O[C@@H]2C[C@@H]3C[C@H](O)[C@]4(O)C(=O)O[C@@H](C[C@H](O)[C@@H]5C[C@H](C)[C@H](C/C=C\C=C\[C@H](C)C[C@H](C2)O3)O5)[C@H]4O)O[C@@H](C)[C@H]1OC(=O)CCC
- EC50 [1]: 2 µM
- EC50 [2]: 1.9 µM

Compound: COC[C@@H](C[C@H]1O[C@@](O)([C@H](O)[C@@H]2C[C@H](OC)[C@@H](O)CC/C=C(C)/C=C/[C@@H](O[C@@H]3O[C@@H](C)[C@H](OC)[C@@H](O)[C@@H]3O)[C@H](C)/C=C(C)/C=C(C)/C=C(\C)C(=O)O2)[C@H](C)[C@@H](O)[C@H]1C)O[C@H]1C[C@](C)(O)[C@@H](O[C@H]2C[C@@H](OC)[C@H](O)[C@@H](C)O2)[C@H](C)O1
- inhibition [3]: Active

Compound: CCCC(=O)O[C@H]1C[C@H]2C[C@@H](O)C[C@@H](C[C@@H](C)/C=C/C=C\C[C@@H]3O[C@@H](C[C@@H]3C)[C@@H](O)C[C@@H]3OC(=O)[C@]1(O)[C@@H]3O)O2
- EC50 [1]: > 3 µM
- IC50 [4]: 3.4 µM
- EC50 [2]: > 3 µM
- inhibition [5]: inactive

Compound: CCCC(=O)O[C@H]1C[C@H]2C[C@@H](O[C@@H]3O[C@@H](C)[C@@H](O)[C@@H](O)[C@H]3OC)C[C@@H](C[C@@H](C)/C=C/C=C\C[C@@H]3O[C@@H](C[C@@H]3C)[C@@H](O)C[C@H]3C[C@@]1(O)C(=O)O3)O2
- inhibition [6]: Active
- EC50 [1]: 0.044 µM
- EC50 [2]: 0.016 µM
- inhibition [7]: Active
- inhibition [8]: Active
- inhibition [5]: Active

Compound: COC(=O)/C=C/C[C@H]1C[C@@H](O[C@@H]2O[C@@H](C)[C@H](O)[C@@H](O)[C@H]2OC)C[C@@H](C[C@@H](C)/C=C/C=C\C[C@@H]2O[C@H]([C@@H](O)C[C@H](O)CO)C[C@@H]2C)O1
- Activity [9]: inactive

Compound: CCCC(=O)OC1C(=O)C(OC)C(O[C@@H]2C[C@@H]3C[C@H](OC(=O)CCC)[C@]4(O)C(=O)O[C@@H](C[C@H](O)[C@@H]5C[C@H](C)[C@H](C/C=C\C=C\[C@H](C)C[C@H](C2)O3)O5)[C@H]4O)OC1C (some centres undefined)
- EC50 [1]: 0.27 µM
- EC50 [2]: 0.05 µM

Compound: CCCC(=O)O[C@H]1[C@@H](OC)[C@H](O[C@@H]2C[C@@H]3C[C@H](OC(=O)CCC)[C@@]4(O)C[C@H](C[C@H](OC(C)=O)[C@@H]5C[C@H](C)[C@H](C/C=C\C=C\[C@H](C)C[C@H](C2)O3)O5)OC4=O)O[C@@H](C)[C@H]1OC(=O)CCC
- EC50 [1]: 0.79 µM
- EC50 [2]: > 3 µM

Compound: CC[C@@H]1/C=C/C=C/C[C@H](C)[C@@H](O)[C@](C)(O)C(=O)[C@@H](C)[C@H](O)[C@@H](C)C(=O)[C@H](C)[C@@H](O)[C@H](C)/C=C/C(=O)O[C@H]2[C@@H](C)[C@@H](CC1)O[C@@]1(CC[C@@H](C)[C@@H](C[C@H](C)O)O1)[C@@H]2C
- inhibition [10]: Active
- inhibition [7]: Active
- inhibition [5]: Active

Compound: OC[C@H]1OC(O)C[C@@H](O)[C@@H]1O (some centres undefined)
- Activity [11]: inactive
- Activity [12]: Active
- Activity [13]: inactive
- Activity [14]: 50%

Compound: CCCC(=O)O[C@H]1C[C@H]2C[C@@H](O)C[C@@H](C[C@@H](C)/C=C/C=C\C[C@@H]3O[C@@H](C[C@@H]3C)[C@@H](O)C[C@@H]3OC(=O)[C@]1(O)[C@@H]3OC(=O)CCC)O2
- EC50 [1]: 1.7 µM
- EC50 [2]: 0.66 µM

Compound: CO[C@H]1[C@H](O[C@@H]2C[C@@H]3C/C=C/C(=O)O[C@H](CO)C[C@H](O)[C@@H]4C[C@H](C)[C@H](C/C=C\C=C\[C@H](C)C[C@H](C2)O3)O4)O[C@@H](C)[C@H](O)[C@H]1O
- Activity [15]: Active
- Activity [16]: 25%
- selectivity ratio [17]: 13 to 30
- Activity [18]: 85%
- EC50 [19]: 0.011 µM
- inhibition [20]: Dose-dependent effect
- IC50 [4]: 0.0022 µM
- EC50 [2]: 0.0099 µM
- Activity [21]: Dose-dependent effect
- Activity [22]: 85%
- Activity [23]: Active
- inhibition [5]: Active

Compound: CCCC(=O)O[C@H]1[C@@H](OC)[C@H](O[C@@H]2C[C@@H]3C[C@H](OC(=O)CCC)[C@@]4(O)C[C@H](C[C@H](O)[C@@H]5C[C@H](C)[C@H](C/C=C\C=C\[C@H](C)C[C@H](C2)O3)O5)OC4=O)O[C@@H](C)[C@H]1OC(=O)CCC
- EC50 [1]: 0.91 µM
- EC50 [2]: 2 µM

Compound: CCCCCC(=O)O[C@H]1C[C@H]2C[C@@H](O)C[C@@H](C[C@@H](C)/C=C/C=C\C[C@@H]3O[C@@H](C[C@@H]3C)[C@@H](O)C[C@@H]3OC(=O)[C@]1(O)[C@@H]3OC(=O)CCC)O2
- EC50 [1]: 2.6 µM
- EC50 [2]: 0.33 µM

Compound: CCCCCCCC(=O)OC[C@@H]1C[C@H](O)[C@@H]2C[C@H](C)[C@H](C/C=C\C=C\[C@H](C)C[C@@H]3C[C@H](O[C@@H]4O[C@@H](C)[C@H](O)[C@@H](O)[C@H]4OC)C[C@H](C/C=C/C(=O)O1)O3)O2
- EC50 [1]: 0.0098 µM
- EC50 [2]: 0.0028 µM

Compound: CCCC(=O)O[C@H]1[C@@H](OC)[C@H](O[C@@H]2C[C@@H]3C[C@H](OC(C)=O)[C@@]4(O)C[C@H](C[C@H](OC(C)=O)[C@@H]5C[C@H](C)[C@H](C/C=C\C=C\[C@H](C)C[C@H](C2)O3)O5)OC4=O)O[C@@H](C)[C@H]1OC(=O)CCC
- EC50 [1]: 2.4 µM
- EC50 [2]: > 3 µM

Compound: CCCC(=O)O[C@H]1[C@@H](OC)[C@H](O[C@@H]2C[C@@H]3C[C@H](OC(=O)CCC)[C@]4(O)C(=O)O[C@@H](C[C@H](O)[C@@H]5C[C@H](C)[C@H](C/C=C\C=C\[C@H](C)C[C@H](C2)O3)O5)[C@H]4O)O[C@@H](C)[C@H]1OC(=O)CCC
- EC50 [1]: > 3 µM
- EC50 [2]: > 3 µM
